Laboratory results: ChEMBL document CHEMBL5030505, “Assessment of NR4A Ligands That Directly Bind and Modulate the Orphan Nuclear Receptor Nurr1” (J Med Chem, 2020)
Blank lines part the entries; values can stand above or below the molecule they belong to. Activity calls are given as the source filed them. The rule behind the calls is not given here.

Columns and labels:
Type in all cases: cell-based
[1] = molecular target: Nuclear receptor subfamily 4 group A member 2 (Homo sapiens) (UniProt P43354); assay: Modulation of full length human Nurr1 expressed in SKNBE(2) cells co-transfected with RXRalpha and luciferase reporter plasmid harboring NBRE response element assessed as decrease in luciferase activity at 0.244 to 15.63 uM incubated for 18 by luciferase reporter gene assay; details: SKNBE2, filed as modulator, dose 0.244-15.63 µM, time 18.0 hrs
How it was run: (§1)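 SK-N-BE(2)-C cells were kept in 1:1 EMEM/F12 with 10% FBS at 37°C and 5% CO2. They were cotransfected with full-length Nurr1 (1 μg), full-length RXRα (1 μg) and 3xNBRE- or 3xNurRE-luc reporter (6 μg) for 18 h, replated at 10,000 cells/well for 4 h, and then treated with ligand or vehicle in quadruplicate for 18 h. The readout was luciferase luminescence as fold over vehicle, reported as mean ± s.e.m. (n=4) from 2 independent experiments, one-way ANOVA.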

[2] = molecular target: Nuclear receptor subfamily 4 group A member 2 (Homo sapiens) (UniProt P43354); assay: Modulation of full length human Nurr1 expressed in SKNBE(2) cells co-transfected with RXRalpha and luciferase reporter plasmid harboring NurRE response element assessed as decrease in luciferase activity at 0.244 to 15.63 uM incubated for 18 by luciferase reporter gene assay; details: SKNBE2, filed as modulator, dose 0.244-15.63 µM, time 18.0 hrs; how it was run: as §1
PC-12 [3] = assay: Modulation of Gal4-fused VP16 expressed in PC12 cells co-transfected with UAS repoter gene assessed as decrease in luciferase activity at 0.244 to 15.63 uM incubated for 18 hrs by luciferase reporter gene assay; details: Human alphaherpesvirus 2, filed as modulator, dose 0.244-15.63 µM
How it was run: (§2)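 Cells in 10-cm dishes were transfected with Gal4-VP16 expression plasmid (2 μg) plus 5xUAS-luciferase reporter (2 μg) for 18 h. They were replated at 10,000 cells/well for 4 h, then given ligand or vehicle (water, ethanol or DMSO) in quadruplicate for 18 h. Luciferase was read with Britelite Plus. Fold change is versus vehicle-treated cells, with one-way ANOVA versus vehicle.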

HEK293T = assay: Modulation of Gal4-fused VP16 expressed in HEK293T cells co-transfected with UAS repoter gene assessed as decrease in luciferase activity at 0.244 to 15.63 uM incubated for 18 hrs by luciferase reporter gene assay; details: Human alphaherpesvirus 2, filed as modulator, dose 0.244-15.63 µM; how it was run: as §2
PC-12 [4] = assay: Cytotoxicity against rat PC-12 cells assessed as reduction in cell viability at 0.244 to 15.63 microM incubated for 18 hrs by Cell titer-glo assay; details: pc-12, 18 h, dose 0.244-15.63 µM
How it was run: (§3)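 Cells seeded at 1.5 million per 10-cm dish. Next day they were replated at 10,000 cells/well and rested 4 h. Ligand or vehicle (water, ethanol or DMSO, by ligand) was added in dose-response format in quadruplicate. After 18 h, viability was read by CellTiter-Glo luminescence. Data are mean ± s.e.m., generally representative of 2 independent experiments. One-way ANOVA versus vehicle.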

SK-N-BE(2) = assay: Cytotoxicity against human SKNBE2 cells assessed as reduction in cell viability at 0.244 to 15.63 uM incubated for 18 hrs by Cell titer-glo assay; details: dose 0.244-15.63 µM; how it was run: as §3
HEK-293T = assay: Cytotoxicity against human HEK293T cells assessed as reduction in cell viability at 0.244 to 15.63 microM incubated for 18 hrs by Cell titer-glo assay; details: dose 0.244-15.63 µM; how it was run: as §3
SKNBE2 = assay: Modulation of Gal4-fused VP16 expressed in SKNBE(2) cells co-transfected with UAS repoter gene assessed as decrease in luciferase activity at 0.244 to 15.63 uM incubated for 18 hrs by luciferase reporter gene assay; details: Human alphaherpesvirus 2, filed as modulator, dose 0.244-15.63 µM; how it was run: as §2
[5] = molecular target: Nuclear receptor subfamily 4 group A member 2 (Homo sapiens) (UniProt P43354); assay: Modulation of full length human Nurr1 expressed in SKNBE(2) cells co-transfected with luciferase reporter plasmid harboring NBRE response element assessed as decrease in luciferase activity at 0.244 to 15.63 uM incubated for 18 by luciferase reporter gene assay; details: SKNBE2, filed as modulator, dose 0.244-15.63 µM, time 18.0 hrs
How it was run: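 Transfection of SK-N-BE(2)-C cells (1:1 EMEM/F12, 10% FBS, 37°C, 5% CO2) used full-length Nurr1 alone (2 μg, no RXRα) with 3xNBRE- or 3xNurRE-luciferase reporter (6 μg) for 18 h. Cells were replated at 10,000/well for 4 h, then exposed to ligand or vehicle in quadruplicate for 18 h. Luminescence was expressed as fold over vehicle, as mean ± s.e.m. (n=4) from 2 independent experiments, one-way ANOVA against vehicle.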

[6] = molecular target: Nuclear receptor subfamily 4 group A member 2 (Homo sapiens) (UniProt P43354); assay: Modulation of full length human Nurr1 expressed in SKNBE(2) cells co-transfected with luciferase reporter plasmid harboring NurRE response element assessed as decrease in luciferase activity at 0.244 to 15.63 uM incubated for 18 by luciferase reporter gene assay; details: SKNBE2, filed as modulator, dose 0.244-15.63 µM, time 18.0 hrs
[7] = molecular target: Nuclear receptor subfamily 4 group A member 2 (Homo sapiens) (UniProt P43354); assay: Modulation of full length human Nurr1 expressed in HEK293T cells co-transfected with luciferase reporter plasmid harboring NurRE response element assessed as decrease in luciferase activity at 0.244 to 15.63 uM incubated for 18 by luciferase reporter gene assay; details: filed as modulator, dose 0.244-15.63 µM, time 18.0 hrs
How it was run: (§4)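 Full-length Nurr1 plasmid, alone (2 μg) or 1 μg plus full-length RXRα (1 μg), cotransfected with 3xNBRE- or 3xNurRE-luciferase reporter (6 μg) using Lipofectamine 2000, 18 h. Cells replated at 10,000/well for 4 h. Four ligand concentrations, or vehicle (water, ethanol or DMSO), added in quadruplicate for 18 h. Luciferase read. Fold change vs vehicle, mean ± s.e.m., one-way ANOVA vs vehicle.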

[8] = molecular target: Nuclear receptor subfamily 4 group A member 2 (Homo sapiens) (UniProt P43354); assay: Modulation of full length human Nurr1 expressed in HEK293T cells co-transfected with RXRalpha and luciferase reporter plasmid harboring NBRE response element assessed as decrease in luciferase activity at 0.244 to 15.63 uM incubated for 18 by luciferase reporter gene assay; details: filed as modulator, dose 0.244-15.63 µM, time 18.0 hrs; how it was run: as §4
[9] = molecular target: Nuclear receptor subfamily 4 group A member 2 (Homo sapiens) (UniProt P43354); assay: Modulation of full length human Nurr1 expressed in HEK293T cells co-transfected with RXRalpha and luciferase reporter plasmid harboring NurRE response element assessed as decrease in luciferase activity at 0.244 to 15.63 uM incubated for 18 by luciferase reporter gene assay; details: filed as modulator, dose 0.244-15.63 µM, time 18.0 hrs; how it was run: as §4
[10] = molecular target: Nuclear receptor subfamily 4 group A member 2 (Homo sapiens) (UniProt P43354); assay: Modulation of full length human Nurr1 expressed in PC12 cells co-transfected with luciferase reporter plasmid harboring NurRE response element assessed as decrease in luciferase activity at 0.244 to 15.63 uM incubated for 18 by luciferase reporter gene assay; details: PC-12, filed as modulator, dose 0.244-15.63 µM, time 18.0 hrs
How it was run: (§5)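 Here PC12 cells (FK-12 medium, 15% horse serum, 2.5% FBS, 37°C, 5% CO2) received full-length Nurr1 (2 μg) without RXRα, plus 3xNBRE- or 3xNurRE-luciferase reporter (6 μg), for 18 h. Cells were replated at 10,000/well for 4 h, then treated with ligand or vehicle in quadruplicate for 18 h. Luciferase luminescence was normalized to vehicle-treated cells. Results are mean ± s.e.m. (n=4) from 2 independent experiments, with one-way ANOVA against vehicle.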

[11] = molecular target: Nuclear receptor subfamily 4 group A member 2 (Homo sapiens) (UniProt P43354); assay: Modulation of full length human Nurr1 expressed in HEK293T cells co-transfected with luciferase reporter plasmid harboring NBRE response element assessed as decrease in luciferase activity at 0.244 to 15.63 uM incubated for 18 by luciferase reporter gene assay; details: filed as modulator, dose 0.244-15.63 µM, time 18.0 hrs; how it was run: as §4
[12] = molecular target: Nuclear receptor subfamily 4 group A member 2 (Homo sapiens) (UniProt P43354); assay: Modulation of full length human Nurr1 expressed in HEK293T cells co-transfected with luciferase reporter plasmid harboring NBRE response element at 0.244 to 15.63 uM incubated for 18 by luciferase reporter gene assay; details: dose 0.244-15.63 µM, time 18.0 hrs; how it was run: as §4
[13] = molecular target: Nuclear receptor subfamily 4 group A member 2 (Homo sapiens) (UniProt P43354); assay: Modulation of full length human Nurr1 expressed in PC12 cells co-transfected with luciferase reporter plasmid harboring NBRE response element at 0.244 to 15.63 uM incubated for 18 by luciferase reporter gene assay; details: PC-12, dose 0.244-15.63 µM, time 18.0 hrs; how it was run: as §5
[14] = molecular target: Nuclear receptor subfamily 4 group A member 2 (Homo sapiens) (UniProt P43354); assay: Modulation of full length human Nurr1 expressed in PC12 cells co-transfected with luciferase reporter plasmid harboring NurRE response element at 0.244 to 15.63 uM incubated for 18 by luciferase reporter gene assay; details: PC-12, dose 0.244-15.63 µM; how it was run: as §5
[15] = molecular target: Nuclear receptor subfamily 4 group A member 2 (Homo sapiens) (UniProt P43354); assay: Modulation of full length human Nurr1 expressed in HEK293T cells co-transfected with luciferase reporter plasmid harboring NurRE response element at 0.244 to 15.63 uM incubated for 18 by luciferase reporter gene assay; details: dose 0.244-15.63 µM, time 18.0 hrs; how it was run: as §4
[16] = molecular target: Nuclear receptor subfamily 4 group A member 2 (Homo sapiens) (UniProt P43354); assay: Modulation of full length human Nurr1 expressed in PC12 cells co-transfected with RXRalpha and luciferase reporter plasmid harboring NBRE response element at 0.244 to 15.63 uM incubated for 18 by luciferase reporter gene assay; details: PC-12, dose 0.244-15.63 µM, time 18.0 hrs
How it was run: (§6)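 PC12 cells were grown at 37°C and 5% CO2 in […] medium with 15% horse serum and 2.5% FBS. They were transfected with full-length Nurr1 (1 μg) plus full-length RXRα (1 μg) and 3xNBRE- or 3xNurRE-luciferase reporter (6 μg) for 18 h, then replated at 10,000 cells/well for 4 h. Ligand or vehicle (water, ethanol or DMSO) was added in quadruplicate for 18 h. Luminescence was read as fold change over vehicle. Results are mean ± s.e.m., n=4, from 2 independent experiments, analysed by one-way ANOVA against vehicle.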

[17] = molecular target: Nuclear receptor subfamily 4 group A member 2 (Homo sapiens) (UniProt P43354); assay: Modulation of full length human Nurr1 expressed in SKNBE(2) cells co-transfected with RXRalpha and luciferase reporter plasmid harboring NurRE response element at 0.244 to 15.63 uM incubated for 18 by luciferase reporter gene assay; details: SKNBE2, dose 0.244-15.63 µM, time 18.0 hrs; how it was run: as §1
[18] = molecular target: Nuclear receptor subfamily 4 group A member 2 (Homo sapiens) (UniProt P43354); assay: Modulation of full length human Nurr1 expressed in HEK293T cells co-transfected with RXRalpha and luciferase reporter plasmid harboring NurRE response element at 0.244 to 15.63 uM incubated for 18 by luciferase reporter gene assay; details: dose 0.244-15.63 µM, time 18.0 hrs; how it was run: as §4
[19] = molecular target: Nuclear receptor subfamily 4 group A member 2 (Homo sapiens) (UniProt P43354); assay: Modulation of full length human Nurr1 expressed in SKNBE(2) cells co-transfected with luciferase reporter plasmid harboring NurRE response element at 0.244 to 15.63 uM incubated for 18 by luciferase reporter gene assay; details: SKNBE2, dose 0.244-15.63 µM, time 18.0 hrs
[20] = molecular target: Nuclear receptor subfamily 4 group A member 2 (Homo sapiens) (UniProt P43354); assay: Modulation of full length human Nurr1 expressed in PC12 cells co-transfected with RXRalpha and luciferase reporter plasmid harboring NurRE response element at 0.244 to 15.63 uM incubated for 18 by luciferase reporter gene assay; details: PC-12, dose 0.244-15.63 µM, time 18.0 hrs; how it was run: as §6
[21] = molecular target: Nuclear receptor subfamily 4 group A member 2 (Homo sapiens) (UniProt P43354); assay: Modulation of full length human Nurr1 expressed in HEK293T cells co-transfected with RXRalpha and luciferase reporter plasmid harboring NBRE response element at 0.244 to 15.63 uM incubated for 18 by luciferase reporter gene assay; details: dose 0.244-15.63 µM, time 18.0 hrs; how it was run: as §4
[22] = molecular target: Nuclear receptor subfamily 4 group A member 2 (Homo sapiens) (UniProt P43354); assay: Modulation of full length human Nurr1 expressed in SKNBE(2) cells co-transfected with luciferase reporter plasmid harboring NBRE response element at 0.244 to 15.63 uM incubated for 18 by luciferase reporter gene assay; details: SKNBE2, dose 0.244-15.63 µM
[23] = molecular target: Nuclear receptor subfamily 4 group A member 2 (Homo sapiens) (UniProt P43354); assay: Modulation of full length human Nurr1 expressed in SKNBE(2) cells co-transfected with RXRalpha and luciferase reporter plasmid harboring NBRE response element at 0.244 to 15.63 uM incubated for 18 by luciferase reporter gene assay; details: SKNBE2, dose 0.244-15.63 µM; how it was run: as §1

Sequence of Nuclear receptor subfamily 4 group A member 2 (Homo sapiens) (P43354 whole entry, the tested form may be a part): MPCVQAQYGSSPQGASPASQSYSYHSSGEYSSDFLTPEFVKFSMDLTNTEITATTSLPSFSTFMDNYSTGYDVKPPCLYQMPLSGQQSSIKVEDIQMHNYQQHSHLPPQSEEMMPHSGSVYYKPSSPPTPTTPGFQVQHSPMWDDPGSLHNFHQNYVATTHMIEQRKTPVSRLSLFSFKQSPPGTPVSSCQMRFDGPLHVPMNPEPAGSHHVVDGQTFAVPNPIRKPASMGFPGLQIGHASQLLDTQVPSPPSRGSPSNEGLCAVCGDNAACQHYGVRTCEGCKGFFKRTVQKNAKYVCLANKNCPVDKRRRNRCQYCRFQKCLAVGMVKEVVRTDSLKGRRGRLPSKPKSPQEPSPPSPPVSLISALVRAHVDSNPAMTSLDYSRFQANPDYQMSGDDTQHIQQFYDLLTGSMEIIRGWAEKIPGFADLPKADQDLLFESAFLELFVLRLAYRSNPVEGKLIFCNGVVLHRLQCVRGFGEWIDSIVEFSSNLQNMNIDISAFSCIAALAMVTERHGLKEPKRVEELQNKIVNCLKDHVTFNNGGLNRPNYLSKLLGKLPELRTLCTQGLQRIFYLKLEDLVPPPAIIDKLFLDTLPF

Activity [1]: Active
Activity [2]: Active
Activity [5]: Active
Activity [6]: Active
Activity [7]: Active
Activity [8]: Active
Activity [9]: Active
Activity [10]: Active
Activity [11]: Active
Structure (SMILES): C=C1C(=O)O[C@@H]2C[C@@]3(C)CCCC(=C)[C@@H]3C[C@H]12 [ISOALANTOLACTONE]
Activity (PC-12 [3]): Active
Activity (HEK293T): Active
Activity (PC-12 [4]): Toxic
Activity (SK-N-BE(2)): Toxic
Activity (HEK-293T): Toxic
Activity (SKNBE2): Active

Activity [12]: inactive
Activity [13]: inactive
Activity [14]: inactive
Activity [15]: inactive
Activity [16]: inactive
Activity [17]: inactive
Activity [18]: inactive
Activity [19]: inactive
Activity [20]: inactive
Activity [21]: inactive
Activity [22]: inactive
Activity [23]: inactive
Structure (SMILES): CCCCCCCC(=O)c1cc(OC)c(OC)c(OC)c1CC(=O)OCC
Activity (PC-12 [3]): Active
Activity (HEK293T): Active
Activity (PC-12 [4]): Toxic
Activity (SK-N-BE(2)): Toxic
Activity (HEK-293T): Toxic
Activity (SKNBE2): Active
